Measured values: PubChem BioAssay
Active and inactive are the calls of the source.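 How the source made its calls, unless noted: active means visually confirmed hit in the image check and inhibition above 20%; inconclusive means visually confirmed hit but inhibition not above 20%; inactive means no visual hit in the image check.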

Legend:
[1] = inhibitors of TNFa-induced NFkB p65 translocation, primary screen, imaging, HUVEC, MLSMR starter and 10KST1 sets (AID 438;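 active means inhibition above 20% together with a positive visual image hit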;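 further: compound added about 3h40 before a 20 min TNFalpha stimulation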;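 on inhibition: signal is the nuclear over cytoplasmic p65 intensity ratio per well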); conditions: HUVEC TNFa-induced p65 nuclear translocation; cell count: measured here: nuclei count (cytotoxicity indicator), at 2.08 µM; inhibition: at 2 µM, stronger effect = higher value, 0% TNFa-plus-vehicle, 100% no-TNFa wells
[2] = inhibitors of mutant huntingtin aggregation, primary screen, imaging, exon1htt(103Q)mCFP cells, high-content imaging (AID 483;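 active means visual image review flags a hit and inhibition of aggregation exceeds 20%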;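 further: compound exposure lasted 3 days before fixation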;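 on nuclei count: percent of the per-plate median nuclei count of sample wells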); conditions: exon1htt(103Q)mCFP cell line, aggregate imaging, at 2 µM; inhibition of aggregation: stronger effect = higher value; nuclei count: measured here: cell count, toxicity
[3] = inhibitors of E-selectin induction by TNFa, primary screen, imaging, HUVEC, immunofluorescence, MLSMR starter and 10KST1 sets (AID 487); conditions: HUVEC TNFalpha-induced E-selectin immunofluorescence imaging, at 2 µM; inhibition: stronger effect = higher value; nuclei count: measured here: cell number, toxicity;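 on inhibition: signal is fraction of cell area covered by stained E-selectin grains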;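 on nuclei count: 100% = median nuclei count of all wells on the same plate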
[4] = target: Voltage-gated potassium channel subunit beta-2 (Rattus norvegicus) (UniProt P62483); experiment: KvBeta enzyme negative modulators, primary screen, biochemical, NADPH fluorescence (AID 622;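 active means fluorescence slope higher than the sample average by over 3 SD, cut at about -0.22 in these data, passing the limit was not always enough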;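 further: slope of raw intensity against log time taken from 70 to 1610 s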); conditions: recombinant KvBeta, 4-cyanobenzaldehyde reduction, at 10 µM, stronger effect = higher value
[5] = target: Voltage-gated potassium channel subunit beta-2 (Rattus norvegicus) (UniProt P62483); experiment: KvBeta positive modulators, primary screen, biochemical, NADPH fluorescence (AID 623;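 active means NADPH fluorescence slope more negative than the mean of all samples by about 3 SD, 99.7% confidence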;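 further: fluorescence intensity change per second fitted from 20 to 320 s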); conditions: Recombinant KvBeta, NADPH fluorescence decrease slope, 10 min; at 10 µM; stronger effect = lower value
[6] = target: Muscarinic acetylcholine receptor M4 (Homo sapiens) (UniProt P08173); experiment: compounds altering M4/GIRK thallium flux, either direction, primary screen, M4 allosteric agonist project, cell-based, HEK293 M4/GIRK, BTC-AM (AID 625;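 active means fluorescence slope after compound addition differing from the mean of all tested samples at 99.7% confidence, mostly higher but some lower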;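 further: thallium influx through GIRK channels coupled to M4 in HEK293 cells with BTC-AM dye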); conditions: at 10 µM, actives lie on both sides
Procedure, shortened: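 Material – HEK293 cells with M4 receptor and GIRK channels · Buffer or medium – pH 7.3 thallium assay buffer · Doses – one dose, 10 µM final · Timing – cells overnight at 37 °C, BTC-AM loading 1 h, reads 2 min total · Measured by – kinetic fluorescence with BTC-AM dye · Controls – carbachol and DMSO controls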

[7] = inhibitors of Sendai virus-induced IRF3 signaling, primary screen, TLR/RLR signaling modifier project, cell-based, Sendai virus stimulus, luciferase, 10K MLSCN set (AID 602276;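 active means inhibition at or above 50% at 10 µM; inactive means inhibition below 50%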;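 further: firefly luciferase from ISG56 promoter only with Renilla not read in this screen; 0% = Sendai virus plus DMSO and 100% = medium plus DMSO without virus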); conditions: HEK293 RL24 IRF3 luciferase reporter, at 10 µM, stronger effect = higher value
[8] = inhibitors of poly I:C-induced TLR3 signaling, primary screen, cell-based, poly I:C stimulus, luciferase, 10K MLSCN set (AID 602277;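 active means inhibition of the reporter signal at or above 50%; inactive means inhibition below 50%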); conditions: HEK293-TLR3 RL24 IRF3 luciferase reporter, at 10 µM, stronger effect = higher value

Sequence of Voltage-gated potassium channel subunit beta-2 (Rattus norvegicus) (P62483 whole entry, looked up): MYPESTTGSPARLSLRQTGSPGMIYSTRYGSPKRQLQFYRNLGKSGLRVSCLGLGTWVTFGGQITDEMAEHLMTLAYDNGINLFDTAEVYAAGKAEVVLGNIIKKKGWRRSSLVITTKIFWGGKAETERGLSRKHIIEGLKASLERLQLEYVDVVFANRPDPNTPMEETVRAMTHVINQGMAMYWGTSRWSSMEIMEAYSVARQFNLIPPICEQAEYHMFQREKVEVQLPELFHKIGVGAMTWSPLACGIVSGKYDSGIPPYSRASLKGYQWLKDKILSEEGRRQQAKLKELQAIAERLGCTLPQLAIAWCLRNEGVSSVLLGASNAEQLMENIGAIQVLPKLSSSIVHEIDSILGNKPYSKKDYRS
Sequence of Muscarinic acetylcholine receptor M4 (Homo sapiens) (P08173 whole entry, looked up): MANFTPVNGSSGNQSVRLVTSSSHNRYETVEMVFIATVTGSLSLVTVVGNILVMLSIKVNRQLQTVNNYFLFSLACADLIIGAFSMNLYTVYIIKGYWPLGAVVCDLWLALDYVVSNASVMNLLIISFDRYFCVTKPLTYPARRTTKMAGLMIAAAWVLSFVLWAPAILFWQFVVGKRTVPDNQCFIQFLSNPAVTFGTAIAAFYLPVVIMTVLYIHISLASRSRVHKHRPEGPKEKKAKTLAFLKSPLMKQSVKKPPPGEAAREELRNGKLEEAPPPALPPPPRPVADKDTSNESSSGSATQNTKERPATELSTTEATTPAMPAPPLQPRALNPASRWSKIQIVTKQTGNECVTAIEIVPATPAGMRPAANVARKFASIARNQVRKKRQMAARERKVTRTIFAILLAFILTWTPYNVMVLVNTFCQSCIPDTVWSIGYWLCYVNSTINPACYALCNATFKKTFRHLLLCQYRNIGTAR

Structure (SMILES) | cell count [1] | inhibition [1] | inhibition of aggregation [2] | nuclei count [2] [%] | inhibition [3] | nuclei count [3] [%] | fluorescence slope [4] | NADPH fluorescence slope [5] | fluorescence slope [6] | inhibition [7] | inhibition [8]
CCOC(=O)CCCn1nc(C)n2c(cc3sccc32)c1=O | 563 | -3.2% (inactive) | -1.6% (inactive) | 119 | -28.3% (inactive) | 119 | -0.406 (inactive) | 8.7e-05 (inactive) | 0.00716 (inactive) | -11.6% (inactive) | -28.8% (inactive)
O=C(CSC1=NC(=O)C(Cc2ccccc2)C(=O)N1)NC1CCCCC1 (stereo not drawn) | 605 | -9.8% (inactive) | -13.9% (inactive) | 104 | -11.4% (inactive) | 108 | -0.558 (inactive) | -6.8e-05 (inactive) | 0.0034 (inactive) | -10.2% (inactive) | -11.1% (inactive)
CCN(CC)CCCN(Cc1cc2cc(OC)ccc2[nH]c1=O)C(=O)Nc1ccccc1 | 327 | 7.1% (inactive) | -3.3% (inactive) | 86.4 | -31.9% (inactive) | 105 | -0.382 (inactive) | -5.9e-06 (inactive) | 0.00643 (inactive) | 17.1% (inactive) | 29.7% (inactive)
Cc1ccc(C(=O)CSc2nnc(CNc3ccc(C)cc3C)o2)cc1 | 553 | -7.3% (inactive) | 19.7% (inactive) | 97.5 | -124% (inactive) | 193 | -0.477 (inactive) | -8.9e-06 (inactive) | 0.00488 (inactive) | 6.54% (inactive) | -0.256% (inactive)
CCOC(=O)Cn1nnnc1CN(Cc1ccc(OC)cc1)Cc1cc2cc(C)cc(C)c2[nH]c1=O | 614 | 6.2% (inactive) | -1.3% (inactive) | 117 | -50.4% (inactive) | 117 | -0.595 (inactive) | -3.9e-05 (inactive) | 0.00531 (inactive) | -8.1% (inactive) | -1.09% (inactive)
Cc1ccc2c(c1)-c1cc(C)nn1C(c1ccc3c(c1)OCO3)N2 (stereo not drawn) | 651 | 4.2% (inactive) | 16% (inactive) | 99.1 | -7.1% (inactive) | 130 | -0.568 (inactive) | -2.2e-05 (inactive) | 0.00558 (inactive) | -4.39% (inactive) | -18.6% (inactive)
CCn1c(CC(=O)Nc2cccc(OC)c2)nnc1SCC(=O)Nc1nccs1 | 835 | 4.3% (inactive) | 8.8% (inactive) | 103 | -129% (inactive) | 112 | -0.545 (inactive) | -3.8e-05 (inactive) | 0.00415 (inactive) | 4.04% (inactive) | 21.5% (inactive)
CCOC(=O)c1c(NC(=O)Cn2c(C)nc3ccccc32)sc2c1CCC2 | 459 | -6.2% (inactive) | 15.3% (inactive) | 102 | -75.4% (inactive) | 112 | -0.552 (inactive) | -2.4e-05 (inactive) | 0.00437 (inactive) | 17.3% (inactive) | 24% (inactive)
CCn1c(=S)sc2nc(C)sc21 | 266 | 1.3% (inactive) | -4.4% (inactive) | 76.2 | -38.4% (inactive) | 124 | -0.598 (inactive) | 3.2e-06 (inactive) | 0.00458 (inactive) | 13.4% (inactive) | 15% (inactive)
COc1ccccc1-n1c(C)nnc1SCC(N)=O | 382 | 6.2% (inactive) | 7.3% (inactive) | 100 | -49.7% (inactive) | 103 | -0.521 (inactive) | -1.4e-05 (inactive) | 0.00439 (inactive) | 17.4% (inactive) | 22.3% (inactive)
O=C(CCNC(=O)Cn1ccc2ccccc2c1=O)NCCN1CCN(c2ccccc2F)CC1 | 335 | -5.7% (inactive) | -19.4% (inactive) | 104 | 1.6% (inactive) | 104 | -0.528 (inactive) | 3.6e-05 (inactive) | 0.00558 (inactive) | 12.1% (inactive) | 14.1% (inactive)
CCN1CCN(C(=O)c2ccc3c(=O)n(C4CCCC4)c(=S)[nH]c3c2)CC1 | 507 | -4.3% (inactive) | 8.5% (inactive) | 82.3 | -19.6% (inactive) | 111 | -0.517 (inactive) | 6.6e-05 (inactive) | 0.00572 (inactive) | -15.8% (inactive) | -6.81% (inactive)
O=C1c2cccnc2C(O)N1Cc1ccc(F)cc1 (stereo not drawn) | 375 | 1.1% (inactive) | 13.7% (inactive) | 118 | -11.7% (inactive) | 116 | -0.354 (inactive) | -8.5e-05 (inactive) | 0.00468 (inactive) | 10.8% (inactive) | 17.7% (inactive)
O=C(Cn1nnc(-c2ccncc2)n1)Nc1ccc2c(c1)CCC2 | 674 | -8.6% (inactive) | 5% (inactive) | 89.1 | -115% (inactive) | 140 | -0.465 (inactive) | -6.3e-05 (inactive) | 0.00619 (inactive) | -0.547% (inactive) | -23.3% (inactive)
Cc1ccccc1C(=O)NC1CCN(CC(=O)Nc2nccs2)CC1 | 608 | -39.8% (inactive) | 8.2% (inactive) | 111 | -37.1% (inactive) | 109 | -0.476 (inactive) | 7.7e-05 (inactive) | 0.00698 (inactive) | 9.51% (inactive) | 14.2% (inactive)
CC(C)CCNC(=O)NC(=O)CN1C(=O)NC2(CCCCC2)C1=O | 560 | -14.9% (inactive) | 13.2% (inactive) | 106 | -209% (inactive) | 87 | -0.498 (inactive) | 7.2e-05 (inactive) | 0.00636 (inactive) | -8.08% (inactive) | -2.49% (inactive)
CCCN(CCC)C(=O)CSc1nc2ccccc2c(=O)n1C1CCCC1 | 475 | 3% (inactive) | -13.4% (inactive) | 93.4 | -7.5% (inactive) | 117 | -0.452 (inactive) | -1.1e-05 (inactive) | 0.00476 (inactive) | 15.9% (inactive) | 10.1% (inactive)
CCc1ccc2c(CN(CC)Cc3nc4ccccc4c(=O)[nH]3)cc(=O)oc2c1 | 530 | 1.4% (inactive) | 2% (inactive) | 114 | -23.3% (inactive) | 107 | -0.57 (inactive) | 5.5e-06 (inactive) | 0.00486 (inactive) | 17.1% (inactive) | 26.9% (inactive)
CCN(CC)C(=O)Oc1ccccc1NC(C)=O | 366 | -3.9% (inactive) | 17.2% (inactive) | 85.8 | -63.5% (inactive) | 121 | -0.221 (inactive) | 2.5e-07 (inactive) | 0.00764 (inactive) | 20.6% (inactive) | 13.2% (inactive)
O=C(O)C1CSC2c3ccccc3C(=O)N12 (stereo not drawn) | 729 | -4.7% (inactive) | -3.2% (inactive) | 96.3 | -66.8% (inactive) | 107 | -0.577 (inactive) | -6.7e-06 (inactive) | 0.00676 (inactive) | 11.2% (inactive) | 19% (inactive)
O=P(O)(O)c1ccccc1OCCOCCOc1ccccc1P(=O)(O)O | 311 | -0.9% (inactive) | 8% (inactive) | 60.2 | -21.3% (inactive) | 86.4 | -0.308 (inactive) | -5.3e-05 (inactive) | 0.00635 (inactive) | 11.2% (inactive) | 15.3% (inactive)
O=C(CNS(=O)(=O)c1ccc(Br)s1)N1CCCC1 | 367 | 3.7% (inactive) | -1% (inactive) | 93.3 | -164% (inactive) | 101 | -0.636 (inactive) | -9.6e-06 (inactive) | 0.00369 (inactive) | 21.1% (inactive) | 25.7% (inactive)
Cn1c(=O)c(NC(=O)c2ccccc2)c2n(c1=S)CCCCC2 | 359 | -5.7% (inactive) | 13.7% (inactive) | 95.3 | -17% (inactive) | 107 | -0.57 (inactive) | -1.1e-05 (inactive) | 0.00647 (inactive) | 16.3% (inactive) | 20% (inactive)
COc1ccccc1-c1nc(C(F)(F)F)c(OC)o1 | 469 | -3.3% (inactive) | -0.2% (inactive) | 120 | -126% (inactive) | 215 | -0.423 (inactive) | -9.3e-07 (inactive) | 0.00491 (inactive) | 21.1% (inactive) | 11.8% (inactive)
Cc1cccc(OCC(=O)Nc2ccccc2N2CCN(C(=O)C(C)C)CC2)c1C | 232 | -21.4% (inactive) | 6% (inactive) | 73.8 | -26.3% (inactive) | 68.6 | -0.585 (inactive) | -2.3e-05 (inactive) | 0.00511 (inactive) | 15.5% (inactive) | 25.9% (inactive)
COc1ccccc1C(O)P(=O)(OC(C)C)c1ccc(N(C)C)cc1 (stereo not drawn) | 665 | -3.9% (inactive) | 6.1% (inactive) | 122 | 0% (inactive) | 106 | -0.553 (inactive) | 2.2e-06 (inactive) | 0.00553 (inactive) | 7.42% (inactive) | 11% (inactive)
N#CCCCN1C(=O)C(O)(CC(=O)c2ccc3c(c2)OCCO3)c2ccccc21 (stereo not drawn) | 698 | -8.8% (inactive) | -16.7% (inactive) | 100 | -15.5% (inactive) | 112 | -0.567 (inactive) | 1.9e-06 (inactive) | 0.0053 (inactive) | 7.56% (inactive) | 11.6% (inactive)
Cc1cc(C)c2c(n1)sc1c(N3CCOCC3)ncnc12 | 301 | -4.9% (inactive) | -151% (inactive) | 0.6 | -61.4% (inactive) | 121 | -0.305 (inactive) | -6.3e-05 (inactive) | 0.00639 (inactive) | 5.74% (inactive) | -3.16% (inactive)
